Assay results as given in ChEMBL document CHEMBL1150958, “Growth-inhibitory activities of benzofuran and chromene derivatives toward Tenebrio molitor” (1998).

Columns and labels:
[1] = system: Tenebrio molitor; assay: Growth inhibition of last instar larvae of Tenebrio molitor assessed as duration of pupal stage at 120 ug/larvae, applied topically measured every 24 hrs for 30 days; assay type: functional
Procedure, shortened: (§1)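 Last-instar T. molitor larvae (113–160 mg, from a stock culture kept on wheat bran) were dosed once, topically on the ventral abdominal segments by microsyringe, with 2 µL acetone solution (120 µg compound per larva). Solvent-only controls were included. Larvae were unfed. Pupation and pupal-stage length were scored every 24 h to day 30. n = 60, mean (SE). Pupation was analysed by χ² test and pupal duration by Dunnett test.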

[2] = system: Tenebrio molitor; assay: Growth inhibition of last instar larvae of Tenebrio molitor assessed as successful pupation at 120 ug/larvae, applied topically measured every 24 hrs for 30 days; assay type: functional; parameters: scale not given: the % may be the effect or the level left; procedure, shortened: as §1

SMILES | Activity [1] [days] | Activity [2] [%]
CC(C)CCc1cc(CCC(=O)O)ccc1O | 10.2 | 50
CC(=O)c1cc2c(cc1O)OC(C)(C)C=C2 [DEMETHYLENCECALIN] | 11.5 | 66.6
C=C(CO)[C@@H]1Cc2cc(C(C)=O)ccc2O1 [BITALIN A] | 8.6 | 75
O=C(O)/C=C/c1ccccc1 [CINNAMIC ACID] | 8.7 | 92
C=C(COC(C)=O)[C@@H]1Cc2cc(C(C)=O)c(O)cc2O1 | 11.2 | 73.3
COC(=O)/C=C/c1ccc2c(c1)CCC(C)(C)O2 | 7 | 87
CC(C)=CCc1cc(/C=C/C(=O)O)ccc1O [DRUPANIN] | 13 | 63
C=C(COC(C)=O)[C@@H]1Cc2cc(C(C)=O)ccc2O1 | 9.8 | 75
CC(=O)c1ccc2c(c1)C(=O)CC(C)(C)O2 | 12.1 | 87
C=C(COC(=O)/C=C/c1ccc(O)cc1)[C@@H]1Cc2cc(C(C)=O)ccc2O1 | 10.5 | 26
CC(=O)c1ccc(O)c(C(=O)C=C(C)C)c1 | 11.4 | 75
O=C(O)/C=C/c1ccc(O)cc1 [COUMARIC ACID] | 10 | 87
C=C(C)c1cc2cc(C(C)=O)c(O)cc2o1 [EUPARIN] | 10.5 | 83
C=C(CO)[C@@H]1Cc2cc(C(C)=O)c(O)cc2O1 | 11.6 | 73
